Data from ChEMBL document CHEMBL4477166, “18β-Glycyrrhetinic Acid Derivatives Possessing a Trihydroxylated A Ring Are Potent Gram-Positive Antibacterial Agents” (2016).
Converted amounts (≈) assume the structure as drawn. Blank lines part the entries; values can stand above or below the compound they belong to. The source made the active and inactive calls. The calls are words filed in the database; no cut-off is given here.

Assays:
Bacillus subtilis [1] = assay: Antibacterial activity against Bacillus subtilis ATCC 6051 by microdilution assay; type: functional
Summary of the method: (§1)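 Turbidimetric broth microdilution. Log-phase cells were washed and resuspended in broth (LB at 37 °C for B. subtilis and S. aureus; oat bran broth at 28 °C for S. scabies) and seeded at 1 × 10⁵ CFU/mL. Twofold serial dilutions were made with DMSO ≤1% (v/v). A620 was read, then plates were incubated with vigorous shaking. MIC was the lowest concentration with no apparent growth versus vehicle-only medium without cells. Run in triplicate.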

Streptomyces scabiei [2] = assay: Antibacterial activity against Streptomyces scabiei CGMCC4.7610246 by microdilution assay; type: functional; summary of the method: as §1
Staphylococcus aureus [3] = assay: Antibacterial activity against Staphylococcus aureus ATCC 25923 by microdilution assay; type: functional; summary of the method: as §1
Staphylococcus aureus [4] = assay: Antibacterial activity against methicillin-resistant Staphylococcus aureus by microdilution assay; type: functional
Summary of the method: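 Log-phase cells seeded at 1 × 10⁵ CFU/mL. Twofold serial dilutions made in broth with DMSO cosolvent, at most 1% v/v. Turbidity read at 620 nm before and after incubation with vigorous shaking. MIC is the lowest concentration with no apparent growth versus the medium-plus-vehicle control. Run in triplicate.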

Escherichia coli [5] = assay: Antibacterial activity against Escherichia coli at 100 uM measured after 5 to 6 hrs by microdilution assay; type: functional, organism-based
Pseudomonas aeruginosa [6] = assay: Antibacterial activity against Pseudomonas aeruginosa at 100 uM measured after 5 to 6 hrs by microdilution assay; type: functional, organism-based
Pseudomonas aeruginosa [7] = assay: Antibacterial activity against multi-drug resistant Pseudomonas aeruginosa at 100 uM measured after 5 to 6 hrs by microdilution assay; type: functional, organism-based
Summary of the method: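 Log-phase cells seeded at 1 × 10⁵ CFU/mL. Single-dose screen at 100 μM, with DMSO cosolvent at most 1% v/v. Growth measured turbidimetrically at 620 nm, before and after incubation with vigorous shaking.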

Bacillus subtilis [8] = assay: Antibacterial activity against Bacillus subtilis ATCC 6051 by time-kill analysis; type: functional, organism-based
Summary of the method: (§2)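 Time-kill in LB at 37 °C. B. subtilis or S. aureus suspensions were set at 5 × 10⁵ CFU/mL and exposed to 0.5×, 1×, 2× and 4× MIC alongside negative and positive controls. Samples of 1 mL were taken at 0, 2, 4, 6, 8, 12 and 24 h, serially diluted and plated for viable counts, and survival was calculated. Three repeats.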

Streptomyces scabiei [9] = assay: Antibacterial activity against Streptomyces scabiei CGMCC4.7610246 by time-kill analysis; type: functional, organism-based
Summary of the method: (§3)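 Killing kinetics for S. scabies in oat bran broth at 28 °C, starting at 5 × 10⁵ CFU/mL. Exposure was 0.5×, 1×, 2× or 4× MIC, with negative and positive controls. Samples of 1 mL were withdrawn at 0, 4, 8, 16, 24 and 36 h, serially diluted and plated, and survival was calculated from colony counts. Performed in triplicate.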

Staphylococcus aureus [10] = assay: Antibacterial activity against Staphylococcus aureus ATCC 25923 by time-kill analysis; type: functional, organism-based; summary of the method: as §2
Bacillus subtilis [11] = assay: Antibacterial activity against Bacillus subtilis ATCC 6051 at 0.5 times MIC by time-kill analysis; type: functional, organism-based; summary of the method: as §2
Streptomyces scabiei [12] = assay: Antibacterial activity against Streptomyces scabiei CGMCC4.7610246 at 0.5 times MIC by time-kill analysis; type: functional, organism-based; summary of the method: as §3
Staphylococcus aureus [13] = assay: Antibacterial activity against Staphylococcus aureus ATCC 25923 at 0.5 times MIC by time-kill analysis; type: functional, organism-based; summary of the method: as §2
Bacillus subtilis [14] = assay: Upregulation of ykuD expression in Bacillus subtilis ATCC 6051 at 0.5 times MIC by qRT-PCR analysis; type: functional, organism-based
Summary of the method: (§4)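 Bacteria were grown in broth with compound at 0.5 × MIC or vehicle to exponential phase (OD620 = 0.4) and then pelleted. Total RNA was reverse-transcribed, and SYBR-based real-time PCR was run against housekeeping genes. Relative expression versus control was calculated by 2^−ΔΔCT. Mean ± SEM, n = 3, significance at p < 0.05.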

Bacillus subtilis [15] = assay: Upregulation of lytF expression in Bacillus subtilis ATCC 6051 at 0.5 times MIC by qRT-PCR analysis; type: functional, organism-based; summary of the method: as §4
Staphylococcus aureus [16] = assay: Effect on lytM expression in Staphylococcus aureus ATCC 25923 at 0.5 times MIC by qRT-PCR analysis; type: functional, organism-based; summary of the method: as §4
Staphylococcus aureus [17] = assay: Inhibition of lytM expression in methicillin-resistant Staphylococcus aureus at 0.5 times MIC by qRT-PCR analysis; type: functional, organism-based
Summary of the method: (§5)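 MRSA grown in broth containing either 0.5 × MIC of test compound or vehicle alone. Cells harvested at exponential phase (OD₆₂₀ = 0.4). Total RNA reverse-transcribed, then SYBR-based real-time PCR run. Relative expression computed by the 2^−ΔΔCT method against the vehicle control or the parent-acid-treated group. Mean ± SEM, n = 3; significance set at p < 0.05.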

Staphylococcus aureus [18] = assay: Increase in fmhB expression in Staphylococcus aureus ATCC 25923 at 0.5 times MIC by qRT-PCR analysis relative to control; type: functional, organism-based; summary of the method: as §4
Staphylococcus aureus [19] = assay: Increase in fmhB expression in Staphylococcus aureus ATCC 25923 at 0.5 times MIC by qRT-PCR analysis relative to 18-beta-glycyrrhetinic acid; type: functional, organism-based; summary of the method: as §4
Staphylococcus aureus [20] = assay: Increase in fmhB expression in methicillin-resistant Staphylococcus aureus at 0.5 times MIC by qRT-PCR analysis relative to control; type: functional, organism-based; summary of the method: as §5
Staphylococcus aureus [21] = assay: Increase in fmhB expression in Staphylococcus aureus at 0.5 times MIC by qRT-PCR analysis relative to 18-beta-glycyrrhetinic acid; type: functional, organism-based; summary of the method: as §4
Bacillus subtilis [22] = assay: Reduction in mmD expression in Bacillus subtilis ATCC 6051 at 0.5 times MIC by qRT-PCR analysis relative to control; type: functional, organism-based; summary of the method: as §4
Staphylococcus aureus [23] = assay: Reduction in narG expression in Staphylococcus aureus ATCC 25923 at 0.5 times MIC by qRT-PCR analysis relative to control; type: functional, organism-based; summary of the method: as §4
Staphylococcus aureus [24] = assay: Reduction in narG expression in methicillin-resistant Staphylococcus aureus at 0.5 times MIC by qRT-PCR analysis relative to control; type: functional, organism-based; summary of the method: as §5
Bacillus subtilis [25] = assay: Upregulation of yhdT expression in Bacillus subtilis ATCC 6051 at 0.5 times MIC by qRT-PCR analysis relative to control; type: functional, organism-based; summary of the method: as §4
Bacillus subtilis [26] = assay: Upregulation of yqhB expression in Bacillus subtilis ATCC 6051 at 0.5 times MIC by qRT-PCR analysis relative to control; type: functional, organism-based; summary of the method: as §4
Staphylococcus aureus [27] = assay: Upregulation of seaR expression in Staphylococcus aureus ATCC 25923 at 0.5 times MIC by qRT-PCR analysis relative to control; type: functional, organism-based; summary of the method: as §4
Staphylococcus aureus [28] = assay: Upregulation of hla expression in Staphylococcus aureus ATCC 25923 at 0.5 times MIC by qRT-PCR analysis relative to control; type: functional, organism-based; summary of the method: as §4
Staphylococcus aureus [29] = assay: Inhibition of seaR expression in methicillin-resistant Staphylococcus aureus at 0.5 times MIC by qRT-PCR analysis relative to control; type: functional, organism-based; summary of the method: as §5
Staphylococcus aureus [30] = assay: Inhibition of hla expression in methicillin-resistant Staphylococcus aureus at 0.5 times MIC by qRT-PCR analysis relative to control; type: functional, organism-based; summary of the method: as §5
Staphylococcus aureus [31] = assay: Down regulation of mecA gene in methicillin-resistant Staphylococcus aureus at 0.5 times MIC by qRT-PCR analysis relative to control; type: functional, organism-based; summary of the method: as §5
Staphylococcus aureus [32] = assay: Down regulation of mecA gene in methicillin-resistant Staphylococcus aureus at 0.5 times MIC by qRT-PCR analysis relative to 18-beta-glycyrrhetinic acid; type: functional, organism-based; summary of the method: as §5
Streptomyces scabiei [33] = assay: Reduction in p450 expression in Streptomyces scabiei CGMCC4.7610246 at 0.5 times MIC by qRT-PCR analysis relative to control; type: functional, organism-based; summary of the method: as §4
Escherichia coli [34] = assay: Antibacterial activity against Escherichia coli ATCC 25922 measured after overnight incubation by microplate dilution assay; type: functional
Bacillus thuringiensis = assay: Antibacterial activity against Bacillus thuringiensis measured after 5 to 6 hrs by microdilution titre technique; type: functional
Escherichia coli [35] = assay: Antibacterial activity against Escherichia coli measured after 5 to 6 hrs by microdilution titre technique; type: functional

Compound: CCOC(=O)[C@@]1(C)CC[C@]2(C)CC[C@]3(C)C(=CC[C@@H]4[C@@]5(C)[C@@H](O)[C@H](O)[C@H](O)C(C)(C)[C@@H]5CC[C@]43C)[C@@H]2C1
MIC (Bacillus subtilis [1]): 2 µg/mL (≈ 3.87 µM) | MIC (Streptomyces scabiei [2]): 4.1 µg/mL (≈ 7.93 µM) | MIC (Staphylococcus aureus [3]): 1 µg/mL (≈ 1.94 µM) | MIC (Staphylococcus aureus [4]): 1 µg/mL (≈ 1.94 µM) | Activity (Escherichia coli [5]): inactive | Activity (Pseudomonas aeruginosa [6]): inactive | Activity (Pseudomonas aeruginosa [7]): inactive | Activity (Bacillus subtilis [8]): Dose-dependent effect | Activity (Streptomyces scabiei [9]): Dose-dependent effect | Activity (Staphylococcus aureus [10]): Dose-dependent effect | Activity (Bacillus subtilis [11]): inactive | Activity (Streptomyces scabiei [12]): inactive | Activity (Staphylococcus aureus [13]): inactive | Activity (Bacillus subtilis [14]): Active | Activity (Bacillus subtilis [15]): Active | Activity (Staphylococcus aureus [16]): inactive | inhibition (Staphylococcus aureus [17]): Active | Activity (Staphylococcus aureus [18]): Active | Activity (Staphylococcus aureus [19]): Active | Activity (Staphylococcus aureus [20]): Active | Activity (Staphylococcus aureus [21]): Active | Activity (Bacillus subtilis [22]): Active | Activity (Staphylococcus aureus [23]): Active | Activity (Staphylococcus aureus [24]): Active | Activity (Bacillus subtilis [25]): Active | Activity (Bacillus subtilis [26]): Active | Activity (Staphylococcus aureus [27]): Active | Activity (Staphylococcus aureus [28]): Active | inhibition (Staphylococcus aureus [29]): Active | inhibition (Staphylococcus aureus [30]): Active | Activity (Staphylococcus aureus [31]): Active | Activity (Staphylococcus aureus [32]): Active

Compound: CC1(C)[C@@H](O)CC[C@]2(C)[C@H]3C(=O)C=C4[C@@H]5C[C@@](C)(C(=O)O)CC[C@]5(C)CC[C@@]4(C)[C@]3(C)CC[C@@H]12 [ENOXOLONE]
MIC (Bacillus subtilis [1]): > 50 µg/mL | MIC (Streptomyces scabiei [2]): > 50 µg/mL | MIC (Staphylococcus aureus [3]): > 50 µg/mL | MIC (Staphylococcus aureus [4]): > 50 µg/mL | Activity (Escherichia coli [5]): inactive | Activity (Pseudomonas aeruginosa [6]): inactive | Activity (Pseudomonas aeruginosa [7]): inactive | Activity (Staphylococcus aureus [16]): inactive | Activity (Bacillus subtilis [22]): inactive | Activity (Staphylococcus aureus [23]): inactive | Activity (Staphylococcus aureus [24]): inactive | Activity (Streptomyces scabiei [33]): Active | Activity (Bacillus subtilis [25]): Active | Activity (Bacillus subtilis [26]): Active | Activity (Staphylococcus aureus [27]): Active | Activity (Staphylococcus aureus [28]): Active | inhibition (Staphylococcus aureus [29]): Active | inhibition (Staphylococcus aureus [30]): Active

MIC (Escherichia coli [34]): > 250 µg/mL
Compound: CC1(C)CC[C@H](O)[C@]2(C)[C@H]3CC=C4[C@@H]5C[C@@](C)(C(=O)O)CC[C@]5(C)CC[C@@]4(C)[C@]3(C)CC[C@@H]12

MIC (Bacillus thuringiensis): 0.9 µg/mL (≈ 1.9 µM) | MIC (Escherichia coli [35]): 3.9 µg/mL (≈ 8.25 µM)
Compound: CC1(C)CC[C@]2(C(=O)O)CC[C@]3(C)C(=CC[C@@H]4[C@@]5(C)C[C@@H](O)[C@H](O)C(C)(C)[C@@H]5CC[C@]43C)[C@@H]2C1 [MASLINIC ACID]
